24 compounds from ChEMBL document CHEMBL1137362, “Synthesis and radioligand binding studies of methoxylated 1,2,3,4-tetrahydroisoquinolinium derivatives as ligands of the apamin-sensitive Ca2+-activated K+ channels” (J Med Chem, 2006) can be followed below.

Usually Ki stands for a measure of affinity in units of concentration, obtained from inhibition or displacement. The IC50 is the point on the concentration scale where inhibition reaches its midpoint. A high value points to a need for much substance. One may read the Inhibition as the percentage by which the read-out fell short of the control. A lower Inhibition goes with a weak effect.

Experiment [1] concerns the target Small conductance calcium-activated potassium channel (Rattus norvegicus) (UniProt P70604+P70606+P70605). As to the kind of experiment: Displacement of [125I]apamin from Wistar rat cortical apamin-sensitive site at 10 uM. The format is protein assay. The procedure, abridged:
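Single-concentration screen at 10 µM: rat cortical synaptosomes (0.2 mg protein/mL) with 10 pM 125I-apamin, 1 h at 0 °C, Tris-HCl pH 7.5 buffer with 5.4 mM KCl and 0.1% BSA. Percent of specific radioligand binding displaced is reported; nonspecific binding defined with 0.1 µM apamin; filtration and scintillation counting; n = 3.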

The target of experiment [2] is Small conductance calcium-activated potassium channel (Rattus norvegicus, UniProt P70604+P70606+P70605). The experiment is described as follows: Displacement of [125I]apamin from Wistar rat cortical apamin-sensitive site. The format is protein assay.
The species entered for experiment [3] is Rattus norvegicus. As to the kind of experiment: Blockade of apamin-sensitive AHP in Wistar rat dopaminergic neurons by electrophysiology assay. In kind it is functional, organism-based. As to conditions: Neuron. An outline of the steps:
(§1)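 Intracellular bridge-balance recording of the apamin-sensitive AHP in dopaminergic neurons; drugs dissolved in water. IC50 obtained by fitting E = Emax/[1 + (IC50/x)h]; percent AHP block reported at 100 µM; means ± SEM, n = 3.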

The species named for experiment [4] is Rattus norvegicus. The experiment is described as follows: Blockade of apamin-sensitive AHP in Wistar rat dopaminergic neurons by electrophysiology assay at 100 uM. The format is functional, organism-based. As to conditions: neuron. The procedure, abridged: as §1

In the case of `COc1cc2c(cc1OC)C(Cc1ccc3ccccc3c1)N(C)CC2` (stereo unspecified), in experiment [1], the Activity amounted to 6%. Consider `COc1cc2c(cc1OC)C(Cc1ccc3ccccc3c1)[N+](C)(C)CC2.[I-]` (stereo unspecified), for which the Activity in experiment [1] was determined as 70%. In addition, the Ki in experiment [2] stood at 0.91 µM. On to `COc1ccc(CCC2c3cc(OC)c(OC)cc3CCN2C)cc1OC` (stereo unspecified), for which the Activity in experiment [1] came to 11%. Turning to `COc1cc2c(c(OC)c1)C(Cc1ccc(OC)c(OC)c1)[N+](C)(C)CC2` (stereo unspecified), in experiment [1], the Activity was 20%.

On to `CCCC1c2cc(OC)c(OC)cc2CCN1C` (stereo unspecified), for which the Activity in experiment [1] was 0%.

As for `CN1CCc2ccccc2C1Cc1ccc2ccccc2c1` (stereo unspecified), in experiment [1], the Activity came to 0%. With `COc1ccc(CCC2c3cc(OC)c(OC)cc3CC[N+]2(C)C)cc1OC.[I-]` (stereo unspecified), the Activity in experiment [1] was found to be 32%. The Ki in experiment [2] amounted to 5.4 µM. As for `COc1ccc2c(c1OC)C(Cc1ccc3ccccc3c1)[N+](C)(C)CC2` (stereo unspecified), the Activity in experiment [1] came out at 18%. Turning to `COc1ccc(CC2c3c(cc(OC)c(OC)c3OC)CC[N+]2(C)C)cc1OC.[I-]` (stereo unspecified), in experiment [1], the Activity is 72%. The Ki in experiment [2] was 0.73 µM. In the experiment listed under Rattus norvegicus [3], this compound showed an IC50 of 9 µM. Consider `COc1ccc2c(c1OC)C(Cc1ccc3ccccc3c1)N(C)CC2` (stereo unspecified), for which the Activity in experiment [1] came to 0%. On the same count and under the same terms, for `COc1cc2c(cc1OC)C(CC(C)C)N(C)CC2` (stereo unspecified) the value was 0%.

`COc1ccc(CC2c3c(ccc(OC)c3OC)CC[N+]2(C)C)cc1OC` (stereo unspecified): in experiment [1], the Activity was 24%. On to `COc1cc2c(c(OC)c1)C(Cc1ccc(OC)c(OC)c1)N(C)CC2` (stereo unspecified), for which the Activity in experiment [1] was determined as 0%. `COc1ccc2c(c1OC)C(=O)O[C@@H]2[C@H]1c2c(cc3c(c2OC)OCO3)CC[N+]1(C)C.[I-]`: the inhibition constant (Ki) in experiment [2] was determined as 3.6 µM. Take `COc1cc2c(c(OC)c1)C(Cc1ccc3ccccc3c1)[N+](C)(C)CC2` (stereo unspecified): the Activity in experiment [1] is 2%. As for `COc1ccc(CC2c3c(ccc(OC)c3OC)CCN2C)cc1OC` (stereo unspecified), in experiment [1], the Activity amounted to 3%. With `COc1cc2c(c(OC)c1OC)C(Cc1ccc3ccccc3c1)N(C)CC2` (stereo unspecified), the Activity in experiment [1] came to 0%. Turning to `COc1cc2c(c(OC)c1OC)C(Cc1ccc3ccccc3c1)[N+](C)(C)CC2.[I-]` (stereo unspecified), the Activity in experiment [1] turned out to be 53%. Moreover, in experiment [2], the inhibition constant (Ki) came to 2.2 µM. As to `COc1ccc(CC2c3c(cc(OC)c(OC)c3OC)CCN2C)cc1OC` (stereo unspecified), in experiment [1], the Activity was 27%. Also, the Inhibition in the experiment filed under Rattus norvegicus [4] was 51.9%.

For `COc1cc2c(cc1OC)C(CC(C)C)[N+](C)(C)CC2` (stereo unspecified), the Activity in experiment [1] worked out at 0%.

With `COc1ccc(C[C@H]2c3cc(OC)c(OC)cc3CC[N+]2(C)C)cc1OC.[I-]` [LAUDANOSINE METHIODIDE], in experiment [2], the inhibition constant (Ki) was 1.3 µM. The compound further yielded a half-maximal inhibitory concentration (IC50) in the experiment listed under Rattus norvegicus [3] of 15 µM. `C[N+]1(C)CCc2ccccc2C1Cc1ccc2ccccc2c1` (stereo unspecified): the Activity in experiment [1] turned out to be 1%.

On to `COc1cc2c(c(OC)c1)C(Cc1ccc3ccccc3c1)N(C)CC2` (stereo unspecified), for which the Activity in experiment [1] is 0%. On the same count and under the same terms, to `CCCC1c2cc(OC)c(OC)cc2CC[N+]1(C)C` (stereo unspecified) belongs 6%.
